The record followed here is ChEMBL document CHEMBL1157183, “Synthesis and discovery of a novel pyrazole derivative as an inhibitor of apoptosis through modulating integrin beta4, ROS, and p53 levels in vascular endothelial cells” (2008).

Calls of active or inactive are those of the source. No cut-off for these calls is given here.

Test [1] relates to HUVEC. The experiment in a line: Suppression of apoptosis in HUVEC cells at 25 uM by MTT assay. The format is functional, cell-based. The following applies: Homo sapiens. An outline of the steps: (§1)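 Sub-confluent HUVECs, passages 10–20, were washed and cultured in M199 without serum and FGF-2. They were treated at 5, 10, 20, 25, 50 and 100 µM (DMSO vehicle at a non-toxic final level). Viability was measured by MTT at 24 and 48 h against deprived control and full-medium normal cells; n = 3.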
On the technique in general: Tetrazolium assays rely on reduction of a dye to a coloured formazan, in cell work by metabolically active cells.

Test [2] deals with HUVEC. Kind of test: Induction of apoptosis in HUVEC cells at 50 uM by MTT assay. The class given is functional, cell-based. The following applies: Homo sapiens. An outline of the steps:
as §1

Test [3] has as its system HUVEC. Kind of test: Induction of apoptosis in HUVEC cells at 100 uM by MTT assay. The following applies: Homo sapiens. The format is functional, cell-based. An outline of the steps: as §1
Test [4] has as its system HUVEC. The experiment in a line: Increase in cell viability of HUVEC cells at 25 uM. The following applies: Homo sapiens. The format is functional, cell-based. An outline of the steps:
as §1

Test [5] deals with HUVEC. The experiment in a line: Inhibition of nuclear DNA condensation in HUVEC cells at 25 uM after 24 hrs by acridine orange staining assay. The format is functional, cell-based. The following applies: Homo sapiens. An outline of the steps:
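Serum/FGF-2-deprived HUVECs were treated with 25 µM for 24 h, then stained with acridine orange for 5 min. Nuclear condensation and fragmentation were examined by laser scanning confocal microscopy.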

The test system of test [6] is HUVEC. Kind of test: Inhibition of DNA fragmentation in HUVEC cells at 25 uM after 24 hrs by TUNEL assay. The class given is functional, cell-based. The following applies: Homo sapiens. An outline of the steps: (§2)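 TUNEL staining was done on HUVECs deprived of serum and FGF-2 (basal M199) and treated with 25 µM for 24 h. Apoptotic cells were quantified as a percentage from fluorescent micrographs, relative to deprived control and to cells in M199 with 20% FBS plus 70 ng/mL FGF-2.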

Test [7] has as its system HUVEC. Kind of test: Reduction of serum and FGF2 deprivation-induced apoptosis in HUVEC cells at 25 uM after 24 hrs. The format is functional, Homo sapiens. Also noted: scale not given: the % may be the effect or the level left. An outline of the steps:
as §2

Test [8] relates to HUVEC. Kind of test: Decrease in integrin beta4 level in HUVEC cells at 25 uM after 12 hrs in absence of serum and FGF2. The class given is functional, Homo sapiens. An outline of the steps:
(§3)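 HUVECs, passages 10–20, grown to sub-confluence, washed and switched to basal M199 without FBS and FGF-2; 25 µM in DMSO for 12, 24 or 48 h. Comparators were cells kept in M199 with 20% FBS plus 70 ng/mL FGF-2 and cells in basal medium alone. Immunofluorescence used rabbit anti-human integrin β4 and FITC-IgG secondary, read by laser scanning confocal microscopy as relative fluorescence intensity; n = 3.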

For test [9], the system named is HUVEC. The experiment in a line: Decrease in integrin beta4 level in HUVEC cells at 25 uM after 24 hrs in absence of serum and FGF2. The class given is functional, Homo sapiens. An outline of the steps:
as §3

Test [10] concerns HUVEC. The experiment in a line: Decrease in integrin beta4 level in HUVEC cells at 25 uM after 48 hrs in absence of serum and FGF2. The class given is functional, Homo sapiens. An outline of the steps:
as §3

In test [11] the test system is HUVEC. Kind of test: Decrease in serum and FGF2 deprivation-induced intracellular ROS level in HUVEC cells. The class given is functional, cell-based. The following applies: Homo sapiens. An outline of the steps:
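Intracellular ROS measured with the DCHF probe, which oxidises to fluorescent DCF. Cells were HUVECs in basal M199 lacking serum and FGF-2, exposed to 25 µM for 12, 24 and 48 h. Fluorescence was imaged by laser scanning confocal microscopy and expressed as relative DCF intensity per cell in the scanned area; n = 3.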

Test [12] has as its system HUVEC. Kind of test: Decrease in serum and FGF2 deprivation-induced p53 level in HUVEC cells. The format is functional, cell-based. The following applies: Homo sapiens. An outline of the steps:
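Serum/FGF-2-deprived HUVECs (basal M199) received 25 µM for 12, 24 and 48 h. Comparators were cells in M199 with 20% FBS and 70 ng/mL FGF-2 and untreated deprived cells. p53 was detected by immunofluorescence with rabbit anti-human p53 and FITC-IgG secondary, semiquantified as relative intensity by confocal microscopy; n = 3.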

For the compound `CCOC(=O)c1c(-c2ccccc2Cl)nn(-c2ccccc2)c1C`, the outcome in test [1], in [2], in [3], in [4], in test [5] and in test [6] was Active. For the same compound, the outcome in test [11] and in [12] was Active. The Activity in [7] stood at 19.16%. Besides, the Flu intensity stood at 6.307 in [8], 9.083 in [9] and 13.14 in test [10].
